NTR1 ag = NTR1 (human) agonism | NTR1-U2OS beta-arrestin-GFP spot imaging, agonist mode | activation, % at 20 µM | 330,000 compounds, 0.17% hits | AID 493036;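 active means activation at or above 40% of the spot to cytoplasm intensity ratio, with at least 20 cells analyzed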;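 further: 0% = DMSO without peptide and 100% = 100 nM NTR1 peptide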
Target sequence (P30989 whole entry, looked up): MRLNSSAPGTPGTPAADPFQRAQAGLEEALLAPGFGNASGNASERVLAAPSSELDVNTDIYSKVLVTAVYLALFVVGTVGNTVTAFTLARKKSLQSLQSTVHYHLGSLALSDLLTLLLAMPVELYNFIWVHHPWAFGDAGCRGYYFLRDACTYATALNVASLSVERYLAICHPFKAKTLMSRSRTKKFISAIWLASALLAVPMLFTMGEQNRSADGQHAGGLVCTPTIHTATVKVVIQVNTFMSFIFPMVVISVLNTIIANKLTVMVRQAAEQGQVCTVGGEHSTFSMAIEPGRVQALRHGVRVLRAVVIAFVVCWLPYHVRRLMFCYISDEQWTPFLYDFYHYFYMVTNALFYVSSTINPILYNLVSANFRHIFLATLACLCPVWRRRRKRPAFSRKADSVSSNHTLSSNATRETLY
PG9 Ab binder = small molecules binding HIV-1 gp120 antibody PG9; inhibition, % at 6.7 µM; AID 624416; 360,000 compounds, 0.43% hits; TR-FRET gp120-PG9 antibody binding; in the data active means inhibition above about 8.5%
MC4R ag barr = human MC4R agonism via beta-arrestin. P32245. U2OS MC4R beta-arrestin complementation, luminescence; percent of melanotan II response, DMSO zero. 360,000 compounds, 0.98% hits. activation, % at 8.9 µM;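 active means activation above a per-plate cutoff, the mean activation of sample wells on that plate plus 3 SD, cut at about 8% in these data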
NR1D1 modulator = modulates human Rev-erb alpha binding to DNA. activity, % at 10 µM. P20393. Rev-erbα–FITC-DNA binding, fluorescence polarization, 90 min. 370,000 compounds, 0.79% hits;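 active means activity above about 14%, limit read from the data; passing the limit was not always enough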;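 further: 0% = DMSO wells with 35 nM protein and 100% = DMSO wells with 750 nM protein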
MC4R antag cAMP = antagonists of human melanocortin 4 receptor (MC4R); P32245; MC4R-expressing cells, MTII-stimulated cAMP, LANCE TR-FRET; inhibition, % at 6.5 µM; 360,000 compounds, 0.48% hits;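 active means inhibition above its plate's cutoff, the mean of tested wells on that plate plus 3 SD, cut at about 29% in these data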;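 further: 0% = Melanotan II alone and 100% = Melanotan II plus saturating MCL0020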
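Material – human MC4R-expressing U2OS cells · Repeats – no replicates · Detection – TR-FRET with Eu-cAMP and labeled anti-cAMP, 671 nm · Times – compound 30 min, challenge 1 h, detection 1 h · Compound – single nominal compound dose of 6.5 µM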
PG9 bind confirm = PG9 antibody binding, confirmed; shares compounds with PG9 Ab binder; TR-FRET PG9 antibody binding, biochemical; inhibition, % at 6.7 µM; 1,500 compounds, 90% hits; in the data active means inhibition above about 9%
PGV04 Ab binding = PGV04 control antibody binding, counter-screen; TR-FRET PGV04 antibody-gp120 binding, biochemical; inhibition, % at 6.7 µM; 1,500 compounds, 95% hits; AID 651604; shares compounds with PG9 Ab binder; in the data active means inhibition above about 9.5%
PG9 bind DR = PG9 antibody binding, dose response | 95 tested, under 10 active | IC50, µM | TR-FRET PG9 antibody-gp120 binding inhibition | shares compounds with PG9 Ab binder | AID 651848; in the data active means IC50 below about 10 µM
PGV04 binding DR = counter-screen for PG9 binders: binding to control antibody PGV04; shares compounds with PG9 Ab binder; TR-FRET binding to control antibody PGV04; IC50, µM; 95 compounds, 20% hits
PG126 DR counter = counter-screen for PG9 binders: binding to control antibody PG126 | shares compounds with PG9 Ab binder | TR-FRET binding to antibody PG126, counterscreen | IC50, µM | 95 compounds, 20% hits | AID 651939
* hit, by the source's call; i = inactive; / = no result given; ! = not active in a repeat. Sampled rows, rich in hits. Any-hit rate of the full collection: about 2.5%. Unless noted, no stated cut-off is given here; in the data, active means IC50 below about 9 µM; inactive means the rest.

SMILES	NTR1 ag	PG9 Ab binder	MC4R ag barr	NR1D1 modulator	MC4R antag cAMP	PG9 bind confirm	PGV04 Ab binding	others
COc1ccc(-n2c(SCC(=O)NC3CCCCCC3)nnc2-c2ccncc2)cc1	/	/	/	-4	/	/	/
COC(=O)c1ccc(C2C(C(=O)c3cc4ccccc4o3)=C(O)C(=O)N2CCCN(C)C)cc1 (stereo not drawn)	0	19*	-1	0	6	20*	29*
CCC1(CC)Cc2ccccc2-c2[nH]c(=S)[nH]c(=O)c21	0	17*	3	-3	20	4	9
Cc1nc(SCC(=O)Nc2nccs2)c(C#N)c(C)c1C	1	33*	4	12	-1	44*	66*
OC(COc1ccccc1)CN1CCCCC1 (stereo not drawn)	/	0	2	1	12	/	/
CC(C)(C)C(=O)Cn1c(=O)n(-c2ccc(F)cc2F)c(=O)c2sccc21	1	12*	1	-2	13	5	7
COc1ccc(-n2c(SCc3nc4ccccc4[nH]3)nc3ccccc3c2=O)cc1	/	/	/	-6	/	/	/
CCCC[C@H]1C2CC(OC(=O)Nc3ccccc3C(F)(F)F)C(C2)[C@H]2CCCCN21 (stereo partly drawn)	/	/	/	-4	/	/	/
CN1C(c2ccccc2)CC2CN(c3ccccc3)C(=O)C21 (stereo not drawn)	/	/	/	4	/	/	/
CCCCOc1cccc(C2/C(=C(\O)c3ccc4c(c3)OCCO4)C(=O)C(=O)N2CCN2CCOCC2)c1 (stereo not drawn)	0	10*	-2	0	6	18*	31*
CSc1cccc(NC(=O)CCCn2c(=O)c3cccn3c3cccnc32)c1	3	12*	-2	23	-3	14*	20*
COC(=O)[C@]12C[C@H](CC(=O)N3CCN(C(=O)C4CC4)CC3)C(=O)N(Cc3ccccc3)C1=C[C@H](C1CCCC1)O[C@@H]2C	/	2	/	3	/	/	/
COc1ccc(-c2ccc(NC(=O)c3ccc(Br)o3)cc2)nn1	0	14*	2	1	5	13*	24*
CCc1ccc(NC(=O)CSc2nc3cc(C(=O)OC)ccc3c(=O)n2Cc2ccco2)cc1	-1	0	-1	6	1	/	/
CN1CCc2cccc3c2[C@H]1Cc1ccc(O)c(O)c1-3	-2	11*!	-1	-3	-17	12*	15*
COCCN(Cc1cc2cc3c(cc2n2nnnc12)OCO3)C(=O)c1ccccc1F	1	0	-2	-2	3	/	/
CC(C)CC(=O)NC(=S)Nc1sc2c(c1C(N)=O)CCC2	3	17*	-2	3	16	26*	33*
C[C@H]1CN([C@@H](C)CO)C(=O)CCCn2cc(nn2)CO[C@@H]1CN(C)S(=O)(=O)c1cn(C)cn1	/	-1	/	-2	/	/	/
COc1ccc(NC(=O)Cn2c3ccc(OC)cc3c3nc4n(c(=O)c32)CCS4)cc1	1	2	-1	16	-5	/	/
CC(C)(C)c1ccc(-c2nnc(SCC(=O)Nc3cccc4ccccc34)n2Cc2ccco2)cc1	/	/	/	-1	/	/	/
O=C(N/N=C/c1ccccn1)c1cc(-c2ccncc2)nc2ccccc12	0	15*	-3	3	-12	19*	34*
COc1ccc(CC(N)c2csc(NC(=O)Nc3ccccc3C(C)(C)C)n2)cc1 (stereo not drawn)	/	0	0	0	5	/	/
COc1ccc(C2CC(=O)C(c3ccccc3OC)=CN2Cc2ccccc2)cc1 (stereo not drawn)	/	-1	/	-3	/	/	/
CCOc1cccc2cc(C(=O)NCc3ccc(OC)cc3)c(=N)oc12	11	13*	3	-2	6	5	6
Cc1cc(NC(=O)c2ccccc2)n(C)n1	-1	1	-2	0	9	/	/
SMILES	NTR1 ag	PG9 Ab binder	MC4R ag barr	NR1D1 modulator	MC4R antag cAMP	PG9 bind confirm	PGV04 Ab binding	others
CCc1ccc(Nc2n[n+](-c3ccccc3)c(-c3ccc(N(CC)CC)cc3)s2)cc1	-8	9.7*	2	5	11	18*	11*	PG9 bind DR=>67;PGV04 binding DR=>67;PG126 DR counter=>67
Cc1ccc(OCCC(=O)OCC(=O)c2ccc3c(c2)NC(=O)CO3)cc1	-3	27*	2	11	8	20*	38*
COc1ccc(-c2oc3ccc(N4CCOCC4)cc3c2/C=C/c2ccc(OC)c(OC)c2)cc1	0	10*	0	0	21	15*	28*
CC(=O)Nc1sc(C)c(C)c1C(=O)OCC(=O)Nc1ccc(S(N)(=O)=O)cc1	0	9.6*	-1	16	12	13*	23*
COc1ccc(/C=C/C(=O)Oc2cccc(/C=N/NC(=O)COc3c(C)cccc3C)c2)cc1	0	9.5*	6	6	-2	11*	16*
Cn1c(/C=C/c2ccc(Cl)cc2)nc2ccccc2c1=O	3	32*	9.0*	13	-1	4	7
O=C(OCc1ccc([N+](=O)[O-])cc1)c1cnc(Cl)c(Cl)c1	7	0	-2	3	12	/	/
CC(C)CCOc1ncnc2c1sc1nc3c(cc12)CSC(C)(C)C3	/	26*	-3	19	9	5	29*
Cc1ccc(C(=O)NCc2ccco2)cc1[N+](=O)[O-]	-2	-1	-1	-2	6	/	/
COc1ccc(S(=O)(=O)NNC(=O)c2cc3c4ccccc4n(C)c3s2)cc1	1	18*	7	1	4	19*	31*
C[C@]12c3[nH]c4ccccc4c3CCN1C(=O)C(CC(=O)NCCCn1ccnc1)C[C@@H]2C(=O)N1CCOCC1 (stereo partly drawn)	-2	15*	0	-4	10	6	9.3*
C=CCN(Cc1ccc2c(c1)OCO2)C(C#CCCCC)C(C)C (stereo not drawn)	/	/	/	-10	/	/	/
O=C(O)C1C2CCC(C2)C1C(=O)Nc1ccccc1 (stereo not drawn)	1	2	-1	1	9	/	/
COc1ccc(-c2cc(C(=O)N(C)CC(=O)Nc3ccccc3Br)c3ccccc3n2)cc1OC	9	2	-3	4	11	/	/
Cc1ccc(Cn2cc(CN3[C@H](CC(C)C)COc4cc(Br)ccc4S3(=O)=O)nn2)cc1	/	/	/	-1	/	/	/
CCCCC1=CC2=C(c3ccco3)C(=O)C(C)(OC(=O)c3ccc(OC)cc3)C(=O)C2=CN1C1CC1 (stereo not drawn)	1	12*	-1	0	9	22*	29*

Bioassay records (PubChem BioAssay)
